Compounds with a hit are over-represented: about 9.6% of the library has one in this group of screens.
APP 5UTR inh = APP translation inhibition | actives 0.82% (n = 190,000) | SH-SY5Y APP 5'UTR-luciferase reporter, luminescence | inhibition, % at 2 µM;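 active = inhibition above a set limit, derived from the sample mean plus 3 SD, cut at about 45% in these data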
Lmaj promast = Leishmania major promastigote growth inhibition | Leishmania major promastigotes, resazurin fluorescence viability | inhibition, % at 10 µM | actives 9% (n = 200,000); in the data active = inhibition above about 50%;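 note: promastigotes grown with compound for 44 hours at 28 °C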
MT stabilize HCS = microtubule stabilizers in HeLa cells. HeLa tubulin immunostaining HCS, 24 h; share of cells brighter than vehicle mean+2SD. % tubulin-high responders, % at 10 µM. actives 0.83% (n = 200,000);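 active = plate Z-score above 3 for both tubulin-high and condensed-nucleus cell shares, with cell loss under 80%, at 10 µM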;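 note: anti alpha tubulin signal scored within the nucleus-defined area of each cell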
BaF3 tox = counter-screen for JAK2V617F inhibitors: parental Ba/F3 viability inhibitors. CellTiter-Glo ATP luminescence. inhibition, % at 5.6 µM. actives 1.1% (n = 220,000). AID 1486;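 active = inhibition above a per-campaign cutoff, the mean inhibition of all tested compounds plus 3 SD, cut at about 27% in these data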
bCat nuc transl = modulators of beta-catenin nuclear translocation | HeLa beta-catenin nuclear translocation, immunofluorescence imaging | nuclear translocation activity, % at 5 µM | actives 0.3% (n = 190,000) | AID 1665;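 active = nuclear translocation activity above 50% at 5 µM, with a well cell count of 50 or more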;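 note: per-cell ratio of nuclear to cytoplasmic median beta-catenin stain intensity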
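System: Human HeLa cells, endogenous beta-catenin | Compound dosing: 5 µM primary, 0.02–20 µM confirmation | Timing: 24 h compound exposure at 37°C, 5% CO2 | Measured by: Fluorescence imaging of beta-catenin antibody stain plus DAPI | Read-out basis: % activation of per-cell nuclear versus cytoplasmic median beta-catenin signal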
Ba/F3 V617F tox = reduce viability of Ba/F3 cells dependent on JAK2V617F. Ba/F3 EpoR-JAK2V617F viability, ATP luminescence. inhibition, % at 5.6 µM. actives 1.1% (n = 220,000);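 active = inhibition above the campaign mean plus 3 SD over all tested compounds, cut at about 24% in these data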;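 note: cytokine-independent growth of Ba/F3 cells driven by EpoR plus mutant JAK2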
Large screens that a line does not name were inactive.

CCC(=O)NC(=S)NNC(=O)c1ccc(O)cc1	none
Cc1ccc(N(CC(=O)NC(C)c2ccccc2)S(=O)(=O)c2cccs2)cc1 (stereo not drawn)	Lmaj promast 89 (no result: bCat nuc transl)
CCOc1ccccc1C(=O)Nc1ccccc1O	Lmaj promast 71 (no result: bCat nuc transl)
O=C(NNc1cc(Br)c(O)c(Br)c1)c1ccccc1	Lmaj promast 88
COCCNCCCOc1ccc(C)cc1Br	none
O=C(COc1ccc([N+](=O)[O-])cc1Cl)NCC1CCCO1 (stereo not drawn)	none
COc1ccccc1NC(=S)N(Cc1ccccn1)Cc1ccccc1Cl	none (no result: bCat nuc transl)
CC1CCCC(NC(=O)COC(=O)CCc2ccccc2)C1C (stereo not drawn)	none
O=[N+]([O-])c1cc(/C=N/NC(=S)Nc2ccccc2Cl)ccc1Cl	none
OCC1(CCOc2ccccc2)CCN(CC2=Cc3cc(Cl)ccc3OC2)CC1	Lmaj promast 94.0
CC1Cc2ccccc2N1CC(=O)NC(=O)NC1CCCC1 (stereo not drawn)	Lmaj promast 98
O=C(c1ccccc1)C1CCN(CC(=O)N2CCN(c3ccccc3)CC2)CC1	Lmaj promast 92.3
O=C(COc1ccccc1F)N1CCN(S(=O)(=O)/C=C/c2ccccc2)CC1	none
CCc1c(C)sc(NC(=O)CC#N)c1C#N	Lmaj promast 66
Cc1cc(C)cc(NS(=O)(=O)c2ccc(NC(=S)Nc3ccccc3)cc2)c1	Lmaj promast 82
O=C(Cn1cnc2ccccc2c1=O)c1cccs1	none (no result: bCat nuc transl)
CCOC(=O)c1cccc(NC(=O)CN(c2ccc(C)cc2)S(=O)(=O)c2c(C)n[nH]c2C)c1	none
CN(CC(=O)Nc1ccccc1C(F)(F)F)C(=O)COc1cccnc1[N+](=O)[O-]	none
CC(C)C1C(c2ccccc2)N(C)C(c2ccccc2)CC1(O)c1ccccc1 (stereo not drawn)	none (no result: APP 5UTR inh)
COc1ccc(C2CC(c3cccs3)=NN2C(=O)CSc2nc3c(cnn3-c3ccccc3)c(=O)[nH]2)cc1 (stereo not drawn)	Lmaj promast 85
CCOC(=O)C1(CCOc2ccccc2)CCN(Cc2cnc(C)[nH]2)CC1	none
COCCN1C(=O)/C(=C/c2ccc(Oc3ccc([N+](=O)[O-])cn3)c(OC)c2)SC1=Nc1ccccc1	Lmaj promast 100
CCOc1nc(Nc2ccc(OC)c(Cl)c2)nc(N2CCN(c3ccc(OC)cc3)CC2)n1	Lmaj promast 71.8
Cc1c(Cc2ccccc2)sc(NC(=O)/C=C/c2cccc3ccccc23)c1C(N)=O	MT stabilize HCS 18.2
COc1cccc(C(C(=O)NC2CCCC2)N(C(=O)c2ccco2)c2ccc(-n3cnnn3)c(C)c2)c1OC (stereo not drawn)	none
Cc1ccc2[nH]nc(C(=O)N3CCCC(C(=O)c4ccc(Cl)cc4)C3)c2c1 (stereo not drawn)	none
O=c1cc(-c2ccccc2F)oc2ccccc12	none
COc1ccc(/C=N/N2CCOCC2)cc1COc1ccc(Cl)cc1	Lmaj promast 87.3
CCCn1c(CN2CCN(C)CC2)nc2ccccc21	none (no result: bCat nuc transl)
CC1CCc2c(nc3sc4c(c3c2N)CCCC4)C1 (stereo not drawn)	Lmaj promast 97
Cc1ccccc1NC(=O)CN1C(=O)C2C3CC(C(Br)C3Br)C2C1=O (stereo not drawn)	none
Oc1ccc(Br)cc1/C=N/N1CCCCC1	Lmaj promast 52
COc1ccc(C(C(=O)NC2CCCCC2)N(C(=O)CCl)c2cccc(Cl)c2)cc1 (stereo not drawn)	Lmaj promast 100 (no result: bCat nuc transl)
O=C(O)c1cc(-c2cccs2)nn1-c1cccc(Cl)c1	none
Cc1ccc(OCC(=O)N/N=C/c2cc([N+](=O)[O-])ccc2N2CCCCC2)cc1	Lmaj promast 96
Cc1cccc2c(N=O)c(O)[nH]c12	none (no result: APP 5UTR inh, Lmaj promast, MT stabilize HCS)
CCOCCCNCc1cccc(OCc2ccc(F)cc2)c1	Lmaj promast 99 (no result: bCat nuc transl)
Cc1nn(C(C)C(=O)c2cccc(Cl)c2)c(C)c1[N+](=O)[O-] (stereo not drawn)	none
CN(C)c1ccc(-c2nn3c(-c4ccccc4Cl)nnc3s2)cc1	APP 5UTR inh 90, MT stabilize HCS 29, bCat nuc transl 78
O=C(CN1CCCC1=O)NC1C2CC3CC(C2)CC1C3 (stereo not drawn)	none
CCCc1[nH]n(-c2ccc(F)cc2)c(=O)c1C=Nc1ccc(C)cc1	none
C/C(=N\NC(=O)CN1CCN(S(=O)(=O)c2ccc(C)cc2)CC1)c1ccncc1	none (no result: APP 5UTR inh, Lmaj promast, MT stabilize HCS)
O=C(O)c1cc2c(s1)-c1ccccc1OC2	none (no result: bCat nuc transl)
COC(=O)c1ccc(CN2CCN(CCC(C)C)C(CCO)C2)cc1 (stereo not drawn)	Lmaj promast 62.0
CCC(C)n1c(/C=C/c2ccccc2)nc2ccccc21 (stereo not drawn)	Lmaj promast 93
CC1CCc2cc(F)ccc2N1C(=O)c1ccc2c(c1)OCO2 (stereo not drawn)	BaF3 tox 36, Ba/F3 V617F tox 32 (no result: bCat nuc transl)
CC(=O)N1CCN(c2ccc(C(N)=O)cc2[N+](=O)[O-])CC1	none
COc1ccc(S(=O)(=O)N(Cc2ccccc2)c2ccccc2C(=O)Nc2ccccc2C(=O)NCc2ccco2)cc1	Lmaj promast 66.2
COc1ccc(OC)c(-c2cc(C(=O)Nc3c(C)nn(Cc4ccccc4Cl)c3C)no2)c1	Lmaj promast 52
CC1=NN(c2ccc(C)cc2)C(=O)/C1=C\C=C\c1ccccc1	Lmaj promast 100 (no result: bCat nuc transl)
C=CCNCCCOc1ccc(C)cc1Br	Lmaj promast 93.5 (no result: bCat nuc transl)
CC1CC(C)CN(CCOc2cccc(Cl)c2Cl)C1 (stereo not drawn)	Lmaj promast 91
Cc1ccc(NC(=S)NCC(C)C)cc1	Lmaj promast 78
Cc1nn(C(=O)CNS(=O)(=O)c2ccccc2)c(C)c1Sc1ccc(Cl)cc1	Lmaj promast 51
CC(CCc1ccc(O)cc1)NC1C2CC3CC(C2)CC1C3 (stereo not drawn)	Lmaj promast 71 (no result: APP 5UTR inh)
NC(=O)COC(=O)c1ccccc1Oc1ccccc1	none
COc1ccc2[nH]c(CN3CCC(CO)(CCOc4ccccc4)CC3)c(C)c2c1	Lmaj promast 88.2
Cc1cc(NC(=O)CSc2nc(C(C)(C)C)nc3ccccc23)no1	APP 5UTR inh 49, MT stabilize HCS 14
CCc1ccc(-n2c(SCc3c(C)noc3C)nnc2-c2ccncc2)cc1	Lmaj promast 72.0
Cc1ccc(OCCCCN2CCC(C)CC2)c(Br)c1	Lmaj promast 100
COCCn1c(SCCN2CCCCC2)nc2ccccc2c1=O	Lmaj promast 100.2
O=S(=O)(c1ccc2ccccc2c1)N1CCN(C(=S)Nc2ccc(F)cc2)CC1	BaF3 tox 35
CCc1ccc(CN(C)C(=O)CCc2nnc(CCc3cccc(OC)c3)o2)nc1	Lmaj promast 100

Assay outcomes as filed in PubChem BioAssay.
